Assay [1] concerns the target T1, Peroxisome proliferator-activated receptor gamma (Homo sapiens, UniProt P37231).
T1 sequence (P37231 whole entry): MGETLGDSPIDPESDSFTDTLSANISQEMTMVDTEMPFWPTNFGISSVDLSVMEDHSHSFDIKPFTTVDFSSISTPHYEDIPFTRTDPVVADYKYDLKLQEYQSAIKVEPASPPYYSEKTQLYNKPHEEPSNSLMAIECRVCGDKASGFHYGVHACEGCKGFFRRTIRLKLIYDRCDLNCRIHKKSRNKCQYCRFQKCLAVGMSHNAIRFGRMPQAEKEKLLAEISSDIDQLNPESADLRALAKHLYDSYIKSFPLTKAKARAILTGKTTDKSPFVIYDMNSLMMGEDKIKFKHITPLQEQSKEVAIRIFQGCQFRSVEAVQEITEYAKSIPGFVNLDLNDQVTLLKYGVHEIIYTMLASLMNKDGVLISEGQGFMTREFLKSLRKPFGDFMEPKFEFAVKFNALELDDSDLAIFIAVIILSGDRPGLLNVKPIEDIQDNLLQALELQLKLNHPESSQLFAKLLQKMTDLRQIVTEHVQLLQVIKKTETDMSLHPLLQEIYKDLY
The experiment in a line: Agonist activity at PPARgamma expressed in HEK293 after 8 hrs by luciferase reporter gene assay. It is filed as functional, cell-based. An outline of the steps: (§1)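 HEK293 cells grown in DMEM with 5% FBS at 37 °C in 5% CO2 were calcium-phosphate co-transfected with CMX-GAL4N-hPPAR LBD (subtype-specific), TK-MH100x4-LUC reporter and CMX β-galactosidase for normalization. Compounds were added 8 h post-transfection. Luciferase was read by luminometer and β-galactosidase by plate reader. Values are normalized averages; triplicate, repeated at least twice.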
(In general: Reporter assays use an easily measured gene product as a stand-in for the process of interest.)

Assay [2] has as its target T2, Oxysterols receptor LXR-alpha (Homo sapiens) (UniProt Q13133).
T2 sequence (whole entry): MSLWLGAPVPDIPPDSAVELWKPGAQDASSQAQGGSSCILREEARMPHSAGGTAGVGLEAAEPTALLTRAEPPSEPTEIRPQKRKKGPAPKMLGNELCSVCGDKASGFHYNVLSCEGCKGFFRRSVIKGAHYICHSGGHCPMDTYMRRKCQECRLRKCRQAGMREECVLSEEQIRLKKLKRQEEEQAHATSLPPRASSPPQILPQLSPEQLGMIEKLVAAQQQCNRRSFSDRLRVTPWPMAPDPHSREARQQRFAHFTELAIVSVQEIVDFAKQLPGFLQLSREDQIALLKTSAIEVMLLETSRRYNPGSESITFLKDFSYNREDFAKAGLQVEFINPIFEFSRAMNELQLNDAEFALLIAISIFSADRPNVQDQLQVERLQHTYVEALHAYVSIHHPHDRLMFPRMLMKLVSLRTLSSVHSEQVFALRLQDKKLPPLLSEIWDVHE
The assay is described as follows: Agonist activity at LXR. It is filed as functional.

In assay [3] the target is T3, Bile acid receptor (Homo sapiens) (UniProt Q96RI1).
T3 sequence (whole entry): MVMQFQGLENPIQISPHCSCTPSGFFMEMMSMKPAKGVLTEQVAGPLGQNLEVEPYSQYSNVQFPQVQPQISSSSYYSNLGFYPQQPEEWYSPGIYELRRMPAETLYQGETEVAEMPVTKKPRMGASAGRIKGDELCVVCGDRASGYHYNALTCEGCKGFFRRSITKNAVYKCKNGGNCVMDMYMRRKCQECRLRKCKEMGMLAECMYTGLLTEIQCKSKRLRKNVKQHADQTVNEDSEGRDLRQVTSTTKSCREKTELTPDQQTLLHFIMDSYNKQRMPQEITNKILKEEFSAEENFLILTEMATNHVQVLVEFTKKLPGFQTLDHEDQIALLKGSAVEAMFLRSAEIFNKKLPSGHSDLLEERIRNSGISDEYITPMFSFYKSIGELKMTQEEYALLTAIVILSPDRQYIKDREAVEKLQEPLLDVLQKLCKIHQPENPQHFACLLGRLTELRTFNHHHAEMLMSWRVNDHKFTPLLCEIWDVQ
The experiment in a line: Agonist activity at FXR transfected in HEK293 cells by luciferase reporter gene assay. In kind it is functional, cell-based.

Assay [4] concerns the target T4, Peroxisome proliferator-activated receptor alpha (Homo sapiens) (UniProt Q07869).
T4 sequence (whole entry): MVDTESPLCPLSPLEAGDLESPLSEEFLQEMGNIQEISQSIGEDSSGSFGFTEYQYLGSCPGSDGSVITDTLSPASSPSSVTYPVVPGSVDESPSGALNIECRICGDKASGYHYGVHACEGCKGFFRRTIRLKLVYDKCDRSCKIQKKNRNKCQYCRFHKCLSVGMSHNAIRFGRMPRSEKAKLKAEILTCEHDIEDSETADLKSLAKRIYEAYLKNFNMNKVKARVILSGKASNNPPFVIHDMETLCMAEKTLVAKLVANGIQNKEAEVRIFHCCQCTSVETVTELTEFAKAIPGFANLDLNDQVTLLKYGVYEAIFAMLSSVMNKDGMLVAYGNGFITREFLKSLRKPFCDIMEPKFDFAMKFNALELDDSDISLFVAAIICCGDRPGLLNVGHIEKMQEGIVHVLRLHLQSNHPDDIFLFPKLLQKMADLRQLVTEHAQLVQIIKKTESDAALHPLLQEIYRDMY
The assay is described as follows: Agonist activity at human PPARalpha expressed in HEK293 after 8 hrs by luciferase reporter gene assay relative to fenofibric acid. In kind it is functional, cell-based. An outline of the steps: (§2)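 GAL4N-hPPAR LBD chimera with TK-MH100x4-LUC reporter in calcium-phosphate-transfected HEK293 (DMEM, 5% FBS), compounds added 8 h post-transfection. Luciferase was normalized to β-galactosidase. Percent efficacy (Emax) was taken at the maximal stimulatory response relative to 10 µM fenofibric acid (PPARα), 100 nM GW501516 (PPARδ) or 10 µM ciglitazone (PPARγ). Triplicate, at least twice.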

Assay [5] deals with T3, Bile acid receptor (Homo sapiens). The assay is described as follows: Antagonist activity at FXR transfected in HEK293 cells by luciferase reporter gene assay. It is filed as functional, cell-based.
Assay [6] deals with T5, Peroxisome proliferator-activated receptor gamma (Homo sapiens) (UniProt P37231).
T5 sequence (whole entry): T1 sequence (P37231 whole entry)
The assay is described as follows: Agonist activity at PPARgamma expressed in HEK293 after 8 hrs by luciferase reporter gene assay relative to ciglitazone. In kind it is functional, cell-based. An outline of the steps:
as §2

The target of assay [7] is T2, Oxysterols receptor LXR-alpha (Homo sapiens). The assay is described as follows: Antagonist activity at LXR. In kind it is functional.
For assay [8], the target named is T6, Peroxisome proliferator-activated receptor delta (Homo sapiens) (UniProt Q03181).
T6 sequence (whole entry): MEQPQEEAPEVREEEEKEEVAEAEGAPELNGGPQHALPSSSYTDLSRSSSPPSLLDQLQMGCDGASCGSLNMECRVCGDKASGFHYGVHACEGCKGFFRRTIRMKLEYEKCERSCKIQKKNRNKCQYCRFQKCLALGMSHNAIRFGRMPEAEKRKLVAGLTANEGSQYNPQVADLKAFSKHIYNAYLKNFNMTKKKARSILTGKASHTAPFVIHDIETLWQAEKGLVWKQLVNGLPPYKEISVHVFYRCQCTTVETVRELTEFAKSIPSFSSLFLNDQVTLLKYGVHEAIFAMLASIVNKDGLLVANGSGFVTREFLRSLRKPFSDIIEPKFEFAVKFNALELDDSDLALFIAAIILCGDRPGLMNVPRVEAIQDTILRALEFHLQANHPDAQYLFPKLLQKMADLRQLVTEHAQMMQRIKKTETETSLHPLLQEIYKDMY
The experiment in a line: Agonist activity at human PPARdelta expressed in HEK293 after 8 hrs by luciferase reporter gene assay relative to GW501516. In kind it is functional, cell-based. An outline of the steps:
as §2

Assay [9] addresses T7, Peroxisome proliferator-activated receptor alpha (Homo sapiens, UniProt Q07869).
T7 sequence (Q07869 whole entry): T4 sequence (whole entry)
The experiment in a line: Agonist activity at human PPARalpha expressed in HEK293 after 8 hrs by luciferase reporter gene assay. In kind it is functional, cell-based. An outline of the steps: as §1

For assay [10], the target named is T8, Peroxisome proliferator-activated receptor delta (Homo sapiens, UniProt Q03181).
T8 sequence (Q03181 whole entry): T6 sequence (whole entry)
The experiment in a line: Agonist activity at PPARdelta expressed in HEK293 after 8 hrs by luciferase reporter gene assay. In kind it is functional, cell-based. An outline of the steps: as §1

Active and inactive are the calls of the source. No cut-off for these calls is given here.

`O=C(O)CCCOc1ccc(CCc2ccc(N3C(=O)c4ccccc4C3=O)cc2)cc1` came in with an EC50 in assay [1] of 12 µM. The outcome in assay [2], in assay [3], in [5] and in assay [7] was inactive. Further, the Emax in [4] came to 0%; in [6], 31%; in [8] it was 1%.

Take `O=C(O)COc1ccc(CCc2ccc(N3C(=O)c4ccccc4C3=O)cc2)cc1`: the result in [2], in assay [3], in assay [5] and in assay [7] was inactive. Besides, the Emax stood at 29% in assay [4], 6% in assay [6] and 10% in assay [8]. The concentration for a half-maximal effect (EC50) in assay [9] was 29 µM; in assay [10], 62 µM.

Consider `O=C(O)CCc1ccc(CCc2ccc(N3C(=O)c4ccccc4C3=O)cc2)cc1`, for which the result in [2], in [3], in assay [5] and in [7] was inactive. The Emax is 53% in [4], 7% in assay [6] and 27% in assay [8]. Further, the EC50 in assay [9] came to 11 µM; in assay [10], 13 µM.

The term EC50 denotes the concentration that produces a half-maximal response.

The values are drawn from ChEMBL document CHEMBL1811873, “Peroxisome proliferator-activated receptor agonists with phenethylphenylphthalimide skeleton derived from thalidomide-related liver X receptor antagonists: relationship between absolute configuration and subtype selectivity” (Bioorg Med Chem, 2011).
